Assay outcomes as filed in PubChem.
Jurkat NFkB inh: inhibitors of the PMA/ionomycin-induced NF-kB reporter in Jurkat cells; PMA/ionomycin-induced NF-kB luciferase reporter, luminescence; inhibition, % at 4 µM; 0.53% of 330,000 active; AID 435003; in the data active = inhibition above about 50%
T cruzi repl: T. cruzi replication inhibition | 1.4% of 300,000 active | T. cruzi beta-gal in NIH3T3, luminescence, 90 h | inhibition, % (no concentration beside the values);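 active = mean inhibition across valid replicates above about 55%, limit read from the data; inconclusive = mean below that limit but half or more replicates reach it; inactive = mean below it, under half of replicates reach it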;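 note: signal also drops with host cell toxicity which is not excluded here; 0% = plate median of DMSO wells and 100% = zero luminescence signal; higher percent means less beta-gal luminescence so fewer parasites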
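Test system: β-gal T. cruzi (Tulahuen C4) inside NIH/3T3 cells / Quantity: 5,000 cells/well / Measured by: luminescence from GalScreen with 0.05% NP40, read after 60 min / Medium: DMEM plus 2% FBS / Measure: parasite load inhibition, % / Reagent: Tulahuen C4 trypomastigotes, 5000/well / Schedule: co-culture of at least 90 h after 3 h attachment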
697 NFkB inh: inhibitors of the PMA/ionomycin-induced NF-kB reporter in 697 B cells; 697 B-cell NF-kB luciferase reporter, 16 h; AID 435022; inhibition, % at 4 µM; 0.33% of 330,000 active; in the data active = inhibition above about 35%
HSF-1 act: increases HSF-1 driven luciferase reporter signal; NIH3T3-HGL HSF-1 luciferase reporter, MG132, 8 h; 100% = twice DMSO control signal; activation, % at 9 µM; 1.7% of 300,000 active;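 active = mean replicate activation of at least 50% with a set share of replicates each reaching 50%; inconclusive = only one of those two conditions met; inactive = mean below 50% and too few replicates reaching it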;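 note: 0% = median of the neutral control wells and 100% = twice that signal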
GPR7 antagonist: blocks human GPR7 receptor signaling. GPR7-expressing cells, fluorescence antagonist assay. P48145. 1.1% of 290,000 active. inhibition, % at 4.4 µM; in the data active = inhibition above about 16%, passing the limit was not always enough;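 note: cells stimulated with the agonist NPW; 0% = agonist with vehicle and 100% = vehicle without agonist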
Target sequence (P48145 whole entry, looked up): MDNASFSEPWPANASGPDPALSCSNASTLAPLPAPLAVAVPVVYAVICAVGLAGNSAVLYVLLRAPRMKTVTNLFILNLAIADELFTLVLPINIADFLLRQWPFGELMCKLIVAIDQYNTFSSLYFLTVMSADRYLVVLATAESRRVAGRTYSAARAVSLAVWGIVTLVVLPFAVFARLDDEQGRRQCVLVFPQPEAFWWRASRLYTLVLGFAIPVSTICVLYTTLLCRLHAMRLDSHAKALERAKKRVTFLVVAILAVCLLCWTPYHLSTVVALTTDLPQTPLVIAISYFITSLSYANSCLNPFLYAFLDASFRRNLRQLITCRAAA
HSF1 inhib: HSF1 inhibition. AID 2098. 0.77% of 300,000 active. NIH3T3-HGL HSE-luciferase, MG132-induced, luminescence 8 h; hits give low values. activity change, negative = inhibition, % at 7.5 µM (by protocol);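 active = more than half of replicate wells show activity change below -50%, luminescence cut by over half; inconclusive = some wells, but at most half, below -50%; inactive = no replicate well below -50%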;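 note: luciferase reports HSF-1 transcriptional activity via heat shock element; 0% = median of DMSO wells and -100% = zero luminescence signal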
GPR7 antag conf: confirmation of human GPR7 antagonists. shares compounds with GPR7 antagonist. 52% of 2,400 active. inhibition, % at 4.4 µM. AID 1952. GPR7-expressing cells, calcium fluorescence antagonist mode; in the data active = inhibition above about 24%;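 note: stimulated with the GPR7 agonist NPW; 0% = agonist plus vehicle and 100% = vehicle alone without agonist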
MCHR1 antagonist: antagonizes human MCHR1, a GPR7 antagonist counter-screen | shares compounds with GPR7 antagonist | MCHR1-expressing cells, fluorescence antagonist assay | inhibition, % at 4.4 µM | 62% of 2,400 active; in the data active = inhibition above about 22%;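 note: 0% = vehicle with agonist and 100% = vehicle without agonist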
Numbers without * were called inactive; u = inconclusive; x = no result shown. In the library only some 4.8% were active in any assay of this set; here they are far more common.

SMILES	Jurkat NFkB inh	T cruzi repl	697 NFkB inh	HSF-1 act	GPR7 antagonist	HSF1 inhib	GPR7 antag conf	MCHR1 antagonist
COCCNC(=O)c1ccc(CSc2nc3ccccc3s2)cc1	-30	14	-22	43	31*	24	-8	28*
COc1ccc(OCC(=O)Nc2ccccc2N2CCN(C)CC2)cc1	-6	7	-3	-11	-4	1	x	x
CN(C)CCn1c(N)nc2ccccc21	4	-3	14	-7	-3	-8	x	x
COc1ccc(CC(=O)NC(=S)Nc2ccc(S(=O)(=O)NC(C)(C)C)cc2)cc1	8	0	-20	-5	49*	-3	72*	70*
NC(=O)CC(NC(=O)Cc1ccc(Br)cc1)c1ccc(NC2CCCCCC2)c([N+](=O)[O-])c1 (stereo not drawn)	18	-11	8	23	x	25	x	x
CC1CCN(CCOCCOc2ccc(Br)cc2Cl)CC1	3	46	-4	-8	29*	-2	32*	37*
CCCCCCCCC(=O)NNC(=O)c1c(O)c2ccccc2n(CCC)c1=O	12	3	13	-8	1	5	x	x
CC1CCC(C(C)C)C(OCC(O)CN2CCOCC2)C1 (stereo not drawn)	31	-12	3	-9	-4	-6	x	x
Cc1c(Cl)c([N+](=O)[O-])nn1Cc1ccc(C(=O)Nc2ccc(Cl)cn2)o1	10	36	2	3	-2	7	x	x
CCCNC(=O)c1cc(-c2ccc3c(c2)OCO3)on1	-60	-7	-94	33	14	20	x	x
CCCSc1nnc(CSc2nc3ccccc3s2)n1-c1ccccc1	-20	53	1	6	32*	1	10	50*
COc1ccc(C(=O)NCc2nnc(SCC(=O)NCCc3ccccc3)o2)cc1	-15	0	11	16	24*	2	-15	8
CCN(CC)C(=O)CSc1nc(O)c(Cc2ccccc2)c(=O)n1-c1ccc(C)cc1	3	0	-3	8	-18	5	x	x
Cc1nc2ccc(C(=O)N3CCN(Cc4ccccc4)CC3)cc2[nH]1	0	6	-4	37	13	1	x	x
COc1cccc(CN2CCNC(=O)C2CC(=O)N(C)C2CCCCC2)c1OC (stereo not drawn)	6	-21	-8	-4	-20	-3	x	x
O=C(CSc1ccc2c(c1)OCCO2)NCC1CCCO1 (stereo not drawn)	-20	-8	-45	14	27*	-1	-1	-1
CC(C)(C)N(NC(=O)c1ccccc1)C(=O)c1cccc(C(=O)N(NC(=O)c2ccccc2)C(C)(C)C)c1	21	-1	2	-4	42*	-21	31*	23*
O=C(c1cc[n+]([O-])cc1)N1CCc2c([nH]c3ccccc23)C1c1ccccc1Cl (stereo not drawn)	7	-9	2	-8	31*	1	12	7
CCOC(=O)c1c(NC(=O)CN2C(=O)NC(C)(c3ccc(OC(F)F)cc3)C2=O)sc(C)c1C (stereo not drawn)	-12	32	13	15	71*	18	68*	86*
CSc1ccc(/C=N/Nc2cccc(C(=O)O)c2)cc1	x	x	x	x	-5	x	x	x
O=C(CC1SC(=Nc2cccc3ccccc23)N(Cc2ccccn2)C1=O)Nc1ccccc1Br (stereo not drawn)	6	43	-5	8	-3	6	x	x
C=CCN(CC=C)S(=O)(=O)c1ccc(NC(=S)NC(=O)Cc2ccc(OC)cc2)cc1	9	5	4	9	34*	-2	50*	65*
CCC(C)(C)NC(=O)c1cc(S(=O)(=O)N2CCc3ccccc32)cn1C	8	15	13	2	21*	-4	10	35*
Cc1ccc(S(=O)(=O)N2CCN(CC(=O)Nc3ccc(N4CCOCC4)cc3)CC2)cc1C	-12	2	-6	2	-7	1	x	x
COC(=O)C1CCCCN1C(=O)c1cc(COc2cccc3cnccc23)on1 (stereo not drawn)	41	1	-24	-17	35*	-24	28*	53*
